Compounds with a hit are over-represented: about 0.99% of the library has one in this group of screens.
TLR9-MyD88 inh: TLR9-MyD88 interaction inhibition; Q9NR96+Q99836; CHO BLA complementation TLR9-MyD88, CCF4 FRET ratio; inhibition, % at 4.98 µM; 0.21% of 340,000 active;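 active = inhibition above the mean over all tested compounds plus 3 SD, cut at about 21% in these data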;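 note: 0% = DMSO only wells and 100% = clavulanate BLA inhibitor control wells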
Target sequence (Q99836 whole entry, looked up): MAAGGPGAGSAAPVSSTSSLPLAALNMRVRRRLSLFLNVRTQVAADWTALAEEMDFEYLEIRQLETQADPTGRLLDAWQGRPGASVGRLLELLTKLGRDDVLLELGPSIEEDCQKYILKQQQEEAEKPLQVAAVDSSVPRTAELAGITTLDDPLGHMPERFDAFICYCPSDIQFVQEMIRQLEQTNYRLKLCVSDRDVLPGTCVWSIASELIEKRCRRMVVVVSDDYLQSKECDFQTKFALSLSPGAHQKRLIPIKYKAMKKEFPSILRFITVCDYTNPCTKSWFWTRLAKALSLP
Target sequence (Q9NR96 whole entry, looked up): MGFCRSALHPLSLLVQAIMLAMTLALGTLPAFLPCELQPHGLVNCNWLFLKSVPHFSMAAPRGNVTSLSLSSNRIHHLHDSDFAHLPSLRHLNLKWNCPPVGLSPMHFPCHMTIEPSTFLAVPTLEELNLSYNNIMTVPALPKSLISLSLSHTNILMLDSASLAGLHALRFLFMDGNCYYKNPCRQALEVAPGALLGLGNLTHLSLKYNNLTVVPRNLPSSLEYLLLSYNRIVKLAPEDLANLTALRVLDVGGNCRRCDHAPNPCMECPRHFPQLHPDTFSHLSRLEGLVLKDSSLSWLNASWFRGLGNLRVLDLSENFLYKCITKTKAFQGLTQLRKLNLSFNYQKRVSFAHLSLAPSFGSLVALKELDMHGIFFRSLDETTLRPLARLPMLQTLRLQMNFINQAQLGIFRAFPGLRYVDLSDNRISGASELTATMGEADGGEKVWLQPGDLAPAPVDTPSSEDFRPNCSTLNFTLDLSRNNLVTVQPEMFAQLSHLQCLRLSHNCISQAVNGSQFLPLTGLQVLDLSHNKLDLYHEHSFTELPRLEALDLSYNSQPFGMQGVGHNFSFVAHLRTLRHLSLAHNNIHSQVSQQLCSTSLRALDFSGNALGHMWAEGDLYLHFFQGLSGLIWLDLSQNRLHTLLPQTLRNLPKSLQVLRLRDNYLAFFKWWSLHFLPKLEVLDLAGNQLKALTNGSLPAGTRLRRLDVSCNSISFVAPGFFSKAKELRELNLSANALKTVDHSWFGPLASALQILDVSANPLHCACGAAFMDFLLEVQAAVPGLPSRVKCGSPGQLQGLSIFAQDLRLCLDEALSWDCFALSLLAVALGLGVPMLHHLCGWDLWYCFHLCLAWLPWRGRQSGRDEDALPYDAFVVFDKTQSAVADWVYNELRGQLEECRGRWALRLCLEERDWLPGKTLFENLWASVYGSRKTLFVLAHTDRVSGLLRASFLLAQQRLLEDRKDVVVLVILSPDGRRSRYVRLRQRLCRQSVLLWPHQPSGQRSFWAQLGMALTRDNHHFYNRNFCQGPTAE
SKN-1 inh: blocks SKN-1 activity in C. elegans; 0.49% of 360,000 active; inhibition, % at 21.8 µM; C. elegans VP596 Pgst-4::GFP/RFP ratio, acrylamide-induced, 24 h;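 active = interference check ratio from 0.5 to 1.5 plus GFP to RFP signal ratio inhibition reaching or exceeding a fixed threshold, cut at about 30% in these data, passing the limit was not always enough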
TLR4-MyD88 BLA: inhibitors of human TLR4-MyD88 binding. HeLa CL3-4 TLR4/MyD88 BLA complementation, FRET ratio. inhibition, % at 8.4 µM. 0.18% of 200,000 active. O00206+Q99836; in the data active = inhibition above about 25%;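 note: 0% = vehicle and 100% = reference inhibitor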
NOD2 RIPK2 PPI: NOD2-RIPK2 protein interaction inhibition; O43353; CHO BLA complementation NOD2-RIPK2, CCF4 ratio; inhibition, % at 4.98 µM; 0.38% of 360,000 active; AID 624267; in the data active = inhibition above about 21%;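 note: 0% = vehicle only and 100% = reference blocker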
MT1-MMP act inh: inhibitors of human MT1-MMP activation | P50281 | HT1080 RFP-PRO-GFP cells, GFP/RFP ratio fluorescence, overnight; percent of plate control window, DMSO zero | GFP/RFP ratio change, % at 20 µM | 0.061% of 360,000 active;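 active = GFP/RFP ratio change of at least 30% with cell ATP level not reduced by more than half and red fluorescence within 50% of control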
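Assay system – RFP-PRO-GFP reporter HT1080 cells · Compound dosing – single dose of 20 µM compound, 1% DMSO final · Incubation – overnight compound exposure at 37 °C · Measure – GFP/RFP fluorescence ratio · Benchmarks – DMSO wells and RFP-L50D-GFP cells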
Starred values were filed as active, the others as inactive.

Screening Cc1cc2cc(CNC(=O)Nc3cccc(Cl)c3)ccc2n1C returned TLR9-MyD88 inh 10, SKN-1 inh 55, TLR4-MyD88 BLA -1, NOD2 RIPK2 PPI 2 and MT1-MMP act inh 30.
Cc1c(OC(=O)CNC(=O)OC(C)(C)C)ccc2c3c(c(=O)oc12)CCC3 was read as TLR9-MyD88 inh -7, SKN-1 inh 45*, TLR4-MyD88 BLA -11, NOD2 RIPK2 PPI 6 and MT1-MMP act inh -10.
For O=C(CSc1nnc(COc2cccc3ccccc23)o1)N1c2ccccc2CCc2ccccc21 the results were TLR9-MyD88 inh -2, SKN-1 inh 45*, TLR4-MyD88 BLA 1, NOD2 RIPK2 PPI -4 and MT1-MMP act inh -9.
Screening Cc1cccc(C)c1NC(=O)C1(C)CN(S(C)(=O)=O)CC(=O)N1CCCN1CCOCC1 (stereo not drawn) returned SKN-1 inh -2, NOD2 RIPK2 PPI -10 and MT1-MMP act inh 6.
Screening Cc1cc2ccccc2n1CCNC(=O)C(C)C returned TLR9-MyD88 inh 3, SKN-1 inh 53*, TLR4-MyD88 BLA 4, NOD2 RIPK2 PPI 1 and MT1-MMP act inh 26.
Screening COc1c(S(=O)(=O)N2CCCCC2)ccc2c(S(=O)(=O)N3CCCCC3)cccc12 returned TLR9-MyD88 inh -11, SKN-1 inh -6, TLR4-MyD88 BLA -3, NOD2 RIPK2 PPI -10 and MT1-MMP act inh -2.
Fc1ccc(-c2nnn(Cc3nc4ccccc4s3)n2)cc1 was read as TLR9-MyD88 inh -3, SKN-1 inh 37*, TLR4-MyD88 BLA -2, NOD2 RIPK2 PPI -9 and MT1-MMP act inh 1.
COc1cc(N=Nc2ccc3ccccc3c2)ccc1O was read as TLR9-MyD88 inh 0, SKN-1 inh 13, NOD2 RIPK2 PPI 9 and MT1-MMP act inh 11.
Cc1sc(N/N=C/c2cccnc2)nc1-c1ccc(Cl)cc1 was read as TLR9-MyD88 inh -5, SKN-1 inh 35*, TLR4-MyD88 BLA 4, NOD2 RIPK2 PPI -5 and MT1-MMP act inh -2.
For CC(=O)C1=NN(c2ccccc2)C(c2ccc3c(c2)OCO3)N1c1ccc(N2CCOCC2)cc1 (stereo not drawn) the results were TLR9-MyD88 inh 0, SKN-1 inh 9, TLR4-MyD88 BLA -6, NOD2 RIPK2 PPI 7 and MT1-MMP act inh -4.
For O=C(NCc1ccc(OC(F)(F)F)cc1)c1cccc2c1C(=O)c1ccc(N3CCC(Cc4ccccc4)CC3)cc1S2(=O)=O the results were TLR9-MyD88 inh 6, SKN-1 inh 3, NOD2 RIPK2 PPI 5 and MT1-MMP act inh -188.
C#CCOCCOCCOCCNc1nc(N2CCN(C(=O)Cn3cc(CCO)nn3)CC2)nc(N2CCN(C(=O)[C@H](Cc3ccc(O)cc3)n3cc(CCO)nn3)CC2)n1 was read as TLR9-MyD88 inh -8, SKN-1 inh 29, NOD2 RIPK2 PPI 10 and MT1-MMP act inh 4.
Screening CCOC(=O)C1CCN(C(=O)c2ccc3c(c2)S(=O)(=O)c2ccccc2C3=O)CC1 returned TLR9-MyD88 inh -10, SKN-1 inh 36*, NOD2 RIPK2 PPI 6 and MT1-MMP act inh 3.
For N#C/C(=C/C1=C(N2CCOCC2)C(=C/c2ccc(Cl)cc2)/CC1)C(=O)Nc1ccccc1F the results were TLR9-MyD88 inh -12, SKN-1 inh 44*, NOD2 RIPK2 PPI -1 and MT1-MMP act inh 8.
`COc1ccc(NC(=O)c2cccc(OC(F)F)c2)cc1Cl` gave TLR9-MyD88 inh -14, SKN-1 inh 9, TLR4-MyD88 BLA -6, NOD2 RIPK2 PPI 4 and MT1-MMP act inh 4.
Screening CCC(=O)N1c2ccc(S(=O)(=O)CCC(=O)NCc3cccs3)cc2CC1C (stereo not drawn) returned TLR9-MyD88 inh -8, SKN-1 inh 43*, TLR4-MyD88 BLA 8, NOD2 RIPK2 PPI 2 and MT1-MMP act inh 1.
Screening Fc1ccc(COc2ccc(-c3nnco3)cc2)c(Cl)c1 returned TLR9-MyD88 inh -11, SKN-1 inh 87*, NOD2 RIPK2 PPI 11 and MT1-MMP act inh 2.
`N#C/C(=N/Nc1ccc([N+](=O)[O-])cc1)C(=N)N1CCCCC1` gave TLR9-MyD88 inh -6, SKN-1 inh 19, TLR4-MyD88 BLA 3, NOD2 RIPK2 PPI 4 and MT1-MMP act inh 18.
For O=S(=O)(NC1CCCC1)c1cccc(-c2nnc(-c3ccccc3)o2)c1 the results were TLR9-MyD88 inh 11, SKN-1 inh 9, TLR4-MyD88 BLA -1, NOD2 RIPK2 PPI 10 and MT1-MMP act inh -1.
O=C(c1ccccc1Cl)N1CCSCC1 was read as TLR9-MyD88 inh 8, SKN-1 inh 18, NOD2 RIPK2 PPI -16 and MT1-MMP act inh 0.
COCCCNC(=O)c1cn(CC(C)C)c(=O)c2c1c1ccccc1n2C was read as TLR9-MyD88 inh -3, SKN-1 inh 50*, TLR4-MyD88 BLA 3, NOD2 RIPK2 PPI 8 and MT1-MMP act inh 2.
Screening Cc1ccc(NC(=O)NN2CCN(C)CC2)cc1C returned TLR9-MyD88 inh 5, SKN-1 inh 19, NOD2 RIPK2 PPI -10 and MT1-MMP act inh -1.
CC(=O)NS(=O)(=O)c1ccc(NS(=O)(=O)c2ccccc2[N+](=O)[O-])cc1 was read as TLR9-MyD88 inh 3, SKN-1 inh -2, NOD2 RIPK2 PPI -3 and MT1-MMP act inh 5.
`O=C(c1nc[nH]c1C(=O)N1CCc2ccccc2C1)N1CCc2ccccc2C1` gave TLR9-MyD88 inh -10, SKN-1 inh 38*, NOD2 RIPK2 PPI -4 and MT1-MMP act inh 1.
CC1(C(=O)Nc2cccc(NS(C)(=O)=O)c2)CCN1CCc1ccccc1 (stereo not drawn) was read as SKN-1 inh 15, NOD2 RIPK2 PPI -2 and MT1-MMP act inh 2.
Nc1ccc(N=Nc2ccccc2)cc1[N+](=O)[O-] was read as TLR9-MyD88 inh 2, SKN-1 inh 57*, NOD2 RIPK2 PPI 1 and MT1-MMP act inh 6.
Cc1noc(C)c1CSc1nc2ccccc2s1 was read as TLR9-MyD88 inh 4, SKN-1 inh 2, TLR4-MyD88 BLA 2, NOD2 RIPK2 PPI -13 and MT1-MMP act inh 1.
`CCOC(=O)C1=C(CN2CCSCC2)NC(=O)NC1c1cc(C)ccc1C` (stereo not drawn) gave TLR9-MyD88 inh -11, SKN-1 inh -3, TLR4-MyD88 BLA -11, NOD2 RIPK2 PPI 2 and MT1-MMP act inh -3.
For C(#Cc1ccc2c(c1)COc1c3ccccc3nn1-2)c1ccccc1 the results were TLR9-MyD88 inh 3, SKN-1 inh 37*, NOD2 RIPK2 PPI 3 and MT1-MMP act inh -12.
Screening O=C(Cc1ccc(Cl)cc1)NNC(=O)c1ccco1 returned TLR9-MyD88 inh 1, SKN-1 inh -3, NOD2 RIPK2 PPI -6 and MT1-MMP act inh -2.
COc1ccc(Cl)cc1C(=O)Nc1ccccc1N1CCCCC1 was read as TLR9-MyD88 inh 6, SKN-1 inh 35*, NOD2 RIPK2 PPI -3 and MT1-MMP act inh -5.
